Laboratory results as given in paper PMC5035790 (Annals of Oncology, 2016).
Marks after values point to notes of the source that are not given here.

Assays:
[1] = Plasma pharmacokinetics of copanlisib; type: in vivo, human
[2] = test system: advanced solid tumors; experiment: Tumor response by investigator, modified RECIST version 1.1; type: in vivo, human
Summary of the method: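 Solid-tumour patients (dose-escalation cohorts 0.1–1.2 mg/kg, expansion at 0.8 mg/kg) received a 1-h IV infusion on days 1, 8 and 15 of 28-day cycles until progression. Response was by investigator assessment using modified RECIST 1.1. PTEN loss by IHC was defined as 0% tumour cells staining, low as 1% to <5%, and positive as ≥5%.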

[3] = test system: non-Hodgkin's lymphoma; experiment: Tumor response by International Working Group response criteria for lymphoma; type: in vivo, human; settings: follicular lymphoma (FL), six patients
Summary of the method: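 NHL expansion cohort (follicular lymphoma and DLBCL) received 0.8 mg/kg as a 1-h IV infusion on days 1, 8 and 15 of each 28-day cycle, continued until progression or unfavourable risk:benefit. Response was judged by investigator assessment using International Working Group lymphoma criteria.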

[4] = Blood pressure monitoring after infusion; type: in vivo, human
[5] = test system: p110γ; settings: read-out: IC50 p110γ; cited from earlier work
[6] = cycle 1 day 1, NHL expansion, 0.8 mg/kg, n=9, value (range)
[7] = cycle 1 day 1, diabetic expansion, 0.4 mg/kg, n=6, value (range)
[8] = cycle 1 day 1, solid tumors expansion, 0.8 mg/kg, n=25, value (range)
[9] = human, plasma, intravenous, 0.8 mg/kg

Compound: COc1c(OCCCN2CCOCC2)ccc2c1N=C(NC(=O)c1cnc(N)nc1)N1CCN=C21 [copanlisib, Copanlisib]
- coefficients of variation of Cmax and AUC(0–25) ([1]; 0.1 to 1.2 mg/kg): 30–50%
- inter-patient variability of AUC ([1]; MTD 0.8 mg/kg): 47%
- terminal half-life ([1]; MTD 0.8 mg/kg, coefficient of variation 43%): ~38 h
- Cmax levels of unbound copanlisib ([1]; at the MTD): ~150 nM
- dose dependence of Cmax and AUC(0–25) ([1]; between 0.1 and 1.2 mg/kg): dose-proportionally
- tlast ([1]; cycle 1 day 1, MTD 0.8 mg/kg combined, n=7, value (range)): 142.5 (25.0–194.2)^e h
- Tmax ([1]; cycle 1 day 1, MTD 0.8 mg/kg combined, n=34, value (range)): 1.0 (0.5–3.0)^d h
- Tmax [1, 6]: 1.0 (0.5–1.0) h
- tlast [1, 6]: 167.0 (47.3–191.9) h
- tlast ([1]; cycle 1 day 1, cohort 1, 0.1 mg/kg, n=1, individual data): 48.6 h
- tlast ([1]; cycle 1 day 1, cohort 2, 0.2 mg/kg, n=3, value (range)): 48.4 (25.0–49.0) h
- tlast ([1]; cycle 1 day 1, cohort 3, 0.4 mg/kg, n=2, range): 167.8 to 170.2 h
- tlast ([1]; cycle 1 day 1, cohort 4, 0.8 mg/kg, n=7, value (range)): 142.5 (25.0–192.0) h
- tlast ([1]; cycle 1 day 1, cohort 5, 1.2 mg/kg, n=2, range): 29.3–167.2^b,c h
- Tmax [1, 7]: 1.0 (1.0–1.2) h
- tlast [1, 7]: 49.0 (48.9–167.4) h
- Tmax [1, 8]: 1.0 (0.5–3.0) h
- tlast [1, 8]: 118.5 (46.4–194.2) h
- Tmax ([1]; cycle 1 day 15, MTD 0.8 mg/kg combined, n=36, value (range)): 1.0 (0.5–1.3)^m h
- Tmax ([1]; cycle 1 day 15, solid tumors expansion, 0.8 mg/kg, n=22, value (range)): 1.0 (0.5–1.3)^l h
- accumulation after once-weekly administration ([1]; days 1 and 15): no accumulation
- concentration at 1 week ([1]; human, blood, intravenous, 0.8 mg/kg): 1.6 nM
- AUC(0-t) ([1]; human, plasma, intravenous, 0.1 mg/kg, AUC(0–25), cycle 1 day 1, cohort 1, 0.1 mg/kg, n=1, individual data): 170 ng·h/mL
- AUC(0-t) ([1]; human, plasma, intravenous, 0.1 mg/kg, AUC(0–25), cycle 1 day 15, cohort 1, 0.1 mg/kg, n=1, individual data): 175 ng·h/mL
- AUC(0-t) ([1]; human, plasma, intravenous, 0.1 mg/kg, AUC(0–tlast), cycle 1 day 1, cohort 1, 0.1 mg/kg, n=1, individual data): 254 ng·h/mL
- Cmax ([1]; human, plasma, intravenous, 0.1 mg/kg, cycle 1 day 1, cohort 1, 0.1 mg/kg, n=1, individual data): 32.9 ng/mL
- Cmax ([1]; human, plasma, intravenous, 0.1 mg/kg, cycle 1 day 15, cohort 1, 0.1 mg/kg, n=1, individual data): 37.6 ng/mL
- Tmax ([1]; human, plasma, intravenous, 0.1 mg/kg, tmax, cycle 1 day 1, cohort 1, 0.1 mg/kg, n=1, individual data): 0.5 h
- Tmax ([1]; human, plasma, intravenous, 0.2 mg/kg): 1 h
- AUC(0-t) ([1]; human, plasma, intravenous, 0.2 mg/kg, AUC(0–25), cycle 1 day 1, cohort 2, 0.2 mg/kg, n=3, geometric mean (%CV)): 384 ng·h/mL
- AUC(0-t) ([1]; human, plasma, intravenous, 0.2 mg/kg, AUC(0–25), cycle 1 day 15, cohort 2, 0.2 mg/kg, n=3, geometric mean (%CV)): 453 ng·h/mL
- AUC(0-t) ([1]; human, plasma, intravenous, 0.2 mg/kg, AUC(0–tlast), cycle 1 day 1, cohort 2, 0.2 mg/kg, n=3, geometric mean (%CV)): 472 ng·h/mL
- Cmax ([1]; human, plasma, intravenous, 0.2 mg/kg, cycle 1 day 1, cohort 2, 0.2 mg/kg, n=3, geometric mean (%CV)): 79.8 ng/mL
- Cmax ([1]; human, plasma, intravenous, 0.2 mg/kg, cycle 1 day 15, cohort 2, 0.2 mg/kg, n=3, geometric mean (%CV)): 89.4 ng/mL
- Tmax ([1]; human, plasma, intravenous, 0.2 mg/kg, tmax, cycle 1 day 1, cohort 2, 0.2 mg/kg, n=3, value (range)): 1.1 h
- Tmax ([1]; human, plasma, intravenous, 0.4 mg/kg): 1 h
- AUC(0-t) ([1]; human, plasma, intravenous, 0.4 mg/kg, AUC(0–25), cycle 1 day 1, cohort 3, 0.4 mg/kg, n=2, range): 348 to 556 ng·h/mL
- AUC(0-t) ([1]; human, plasma, intravenous, 0.4 mg/kg, AUC(0–25), cycle 1 day 1, diabetic expansion, 0.4 mg/kg, n=6, geometric mean (%CV)): 607 ng·h/mL
- AUC(0-t) ([1]; human, plasma, intravenous, 0.4 mg/kg, AUC(0–25), cycle 1 day 15, cohort 3, 0.4 mg/kg, n=2, range): 324 to 803 ng·h/mL
- AUC(0-t) ([1]; human, plasma, intravenous, 0.4 mg/kg, AUC(0–25), cycle 1 day 15, diabetic expansion, 0.4 mg/kg, n=6, geometric mean (%CV)): 687 ng·h/mL
- AUC(0-t) ([1]; human, plasma, intravenous, 0.4 mg/kg, AUC(0–tlast), cycle 1 day 1, cohort 3, 0.4 mg/kg, n=2, range): 722 to 1450 ng·h/mL
- AUC(0-t) ([1]; human, plasma, intravenous, 0.4 mg/kg, AUC(0–tlast), cycle 1 day 1, diabetic expansion, 0.4 mg/kg, n=6, geometric mean (%CV)): 1070 ng·h/mL
- Cmax ([1]; human, plasma, intravenous, 0.4 mg/kg, cycle 1 day 1, cohort 3, 0.4 mg/kg, n=2, range): 143 to 144 ng/mL
- Cmax ([1]; human, plasma, intravenous, 0.4 mg/kg, cycle 1 day 1, diabetic expansion, 0.4 mg/kg, n=6, geometric mean (%CV)): 138 ng/mL
- Cmax ([1]; human, plasma, intravenous, 0.4 mg/kg, cycle 1 day 15, cohort 3, 0.4 mg/kg, n=2, range): 70.1 to 193 ng/mL
- Cmax ([1]; human, plasma, intravenous, 0.4 mg/kg, cycle 1 day 15, diabetic expansion, 0.4 mg/kg, n=6, geometric mean (%CV)): 151 ng/mL
- half-life ([1]; human, plasma, intravenous, 0.4 mg/kg, t1/2, cycle 1 day 1, cohort 3, 0.4 mg/kg, n=1): 60.6 h
- half-life ([1]; human, plasma, intravenous, 0.4 mg/kg, t1/2, cycle 1 day 1, diabetic expansion, 0.4 mg/kg, n=2, value (%)): 34.4 h
- Tmax ([1]; human, plasma, intravenous, 0.4 mg/kg, tmax, cycle 1 day 1, cohort 3, 0.4 mg/kg, n=2, range): 0.5 to 1.1 h
- Tmax ([1]; human, plasma, intravenous, 0.4 mg/kg, tmax, cycle 1 day 15, cohort 3, 0.4 mg/kg, n=2, range): 0.5 to 1.1 h
- Tmax [1, 9]: 1 h
- concentration at 8 day of cycle 1 [1, 9]: 4.92 ng/mL
- AUC(0-t) ([1]; human, plasma, intravenous, 0.8 mg/kg, AUC(0–25), cycle 1 day 1, MTD 0.8 mg/kg combined, n=41, geometric mean (%CV)): 1590 ng·h/mL
- AUC(0-t) ([1]; human, plasma, intravenous, 0.8 mg/kg, AUC(0–25), cycle 1 day 1, NHL expansion, 0.8 mg/kg, n=9, geometric mean (%CV)): 1350 ng·h/mL
- AUC(0-t) ([1]; human, plasma, intravenous, 0.8 mg/kg, AUC(0–25), cycle 1 day 1, cohort 4, 0.8 mg/kg, n=7, geometric mean (%CV)): 1600 ng·h/mL
- AUC(0-t) ([1]; human, plasma, intravenous, 0.8 mg/kg, AUC(0–25), cycle 1 day 15, MTD 0.8 mg/kg combined, n=35, geometric mean (%CV)): 1570 ng·h/mL
- AUC(0-t) ([1]; human, plasma, intravenous, 0.8 mg/kg, AUC(0–25), cycle 1 day 15, NHL expansion, 0.8 mg/kg, n=8, geometric mean (%CV)): 1760 ng·h/mL
- AUC(0-t) ([1]; human, plasma, intravenous, 0.8 mg/kg, AUC(0–25), cycle 1 day 15, cohort 4, 0.8 mg/kg, n=6, geometric mean (%CV)): 1480 ng·h/mL
- AUC(0-t) ([1]; human, plasma, intravenous, 0.8 mg/kg, AUC(0–tlast), cycle 1 day 1, MTD 0.8 mg/kg combined, n=41, geometric mean (%CV)): 2880 ng·h/mL
- AUC(0-t) ([1]; human, plasma, intravenous, 0.8 mg/kg, AUC(0–tlast), cycle 1 day 1, NHL expansion, 0.8 mg/kg, n=9, geometric mean (%CV)): 2710 ng·h/mL
- AUC(0-t) ([1]; human, plasma, intravenous, 0.8 mg/kg, AUC(0–tlast), cycle 1 day 1, cohort 4, 0.8 mg/kg, n=7, geometric mean (%CV)): 2940 ng·h/mL
- Cmax ([1]; human, plasma, intravenous, 0.8 mg/kg, cycle 1 day 1, MTD 0.8 mg/kg combined, n=41, geometric mean (%CV)): 454 ng/mL
- Cmax ([1]; human, plasma, intravenous, 0.8 mg/kg, cycle 1 day 1, cohort 4, 0.8 mg/kg, n=7, geometric mean (%CV)): 293 ng/mL
- Cmax ([1]; human, plasma, intravenous, 0.8 mg/kg, cycle 1 day 15, MTD 0.8 mg/kg combined, n=36, geometric mean (%CV)): 463 ng/mL
- Cmax ([1]; human, plasma, intravenous, 0.8 mg/kg, cycle 1 day 15, NHL expansion, 0.8 mg/kg, n=8, geometric mean (%CV)): 507 ng/mL
- Cmax ([1]; human, plasma, intravenous, 0.8 mg/kg, cycle 1 day 15, cohort 4, 0.8 mg/kg, n=6, geometric mean (%CV)): 370 ng/mL
- half-life ([1]; human, plasma, intravenous, 0.8 mg/kg, t1/2, cycle 1 day 1, MTD 0.8 mg/kg combined, n=28, value (%)): 38.2 h
- half-life ([1]; human, plasma, intravenous, 0.8 mg/kg, t1/2, cycle 1 day 1, NHL expansion, 0.8 mg/kg, n=8, value (%)): 38.9 h
- half-life ([1]; human, plasma, intravenous, 0.8 mg/kg, t1/2, cycle 1 day 1, cohort 4, 0.8 mg/kg, n=4, value (%)): 42.3 h
- half-life ([1]; human, plasma, intravenous, 0.8 mg/kg, t1/2, cycle 1 day 1, solid tumors expansion, 0.8 mg/kg, n=16, value (%)): 36.9 h
- half-life ([1]; human, plasma, intravenous, 0.8 mg/kg, terminal half-life, MTD 0.8 mg/kg, coefficient of variation 43%): 38.2 h
- Tmax ([1]; human, plasma, intravenous, 0.8 mg/kg, tmax, cycle 1 day 1, cohort 4, 0.8 mg/kg, n=7, value (range)): 1.1 h
- Tmax ([1]; human, plasma, intravenous, 0.8 mg/kg, tmax, cycle 1 day 15, NHL expansion, 0.8 mg/kg, n=8, value (range)): 0.8 h
- AUC(0-t) ([1]; human, plasma, intravenous, 1.2 mg/kg, AUC(0–25), cycle 1 day 1, cohort 5, 1.2 mg/kg, n=2, range): 2510 to 3820 ng·h/mL
- AUC(0-t) ([1]; human, plasma, intravenous, 1.2 mg/kg, AUC(0–tlast), cycle 1 day 1, cohort 5, 1.2 mg/kg, n=2, range): 4090 to 5230 ng·h/mL
- Cmax ([1]; human, plasma, intravenous, 1.2 mg/kg, cycle 1 day 1, cohort 5, 1.2 mg/kg, n=2, range): 616 to 739 ng/mL
- half-life ([1]; human, plasma, intravenous, 1.2 mg/kg, t1/2, cycle 1 day 1, cohort 5, 1.2 mg/kg, n=1): 33 h
- Tmax ([1]; human, plasma, intravenous, 1.2 mg/kg, tmax, cycle 1 day 1, cohort 5, 1.2 mg/kg, n=2, range): 0.6 to 1.3 h
- tumor reduction ([2]; 1 patient with endometrial carcinoma, 0.4 mg/kg cohort, stable disease): > 25%
- objective response or stable disease for >4 cycles ([2]; 10 patients without complete PTEN loss): none
- partial response (PR) ([2]; 48 patients with solid tumors, 2 patients, 1 confirmed, 1 unconfirmed): 4%
- complete response (CR) ([2]; 48 patients with solid tumors, one patient): 2%
- disease progression by clinical judgment ([2]; 48 patients with solid tumors, seven patients): 15%
- patients with stable disease ≥6 cycles ([2]; of the 15 patients with stable disease): 6 patients
- cycles until CR ([2]; patient with endometrial carcinoma, PIK3CA and PTEN mutations, complete PTEN loss, 0.8 mg/kg): 10 cycles
- overall response rate ([2]; patients with solid tumors): 6%
- CR, PR, or stable disease lasting ≥6 cycles ([2]; solid tumors at MTD with complete PTEN loss, 3 of 7): 43%
- CR, PR, or stable disease ([2]; solid tumors at MTD without PTEN loss, seven patients): none
- response rate [3]: 100%
- time of peak of post-infusion increase in blood pressure ([4]; in vivo): 1 to 2 h
- time to resolution of post-infusion increase in blood pressure ([4]; post-infusion): ≤ 24 h
- IC50 [5]: 6.4 nM
